The source of these data is publication PMC4122523 (Biomedical chromatography : BMC, 2013).

Molecules are shown by their SMILES.

Data set [1] has as its system neurotoxic and stimulant effects of METH. As to conditions: mouse; ref Kaushal et al., 2011, 2012; cited from earlier work.
For data set [2] the following is noted: ref Seminerio et al., 2012b, cited from earlier work.
Data set [3] can be described thus: Stability of stock solutions. Type of data set: physicochemical. The following applies: 12 h at room temperature and a week at −20 °C. The method in brief:
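Stock solutions: analyte 1.0 mg/mL in water, aripiprazole internal standard 1 mg/mL in methanol. Held 12 h at room temperature, and tested daily over 1 week during storage at −20 °C. Compared against freshly prepared standards by UPLC/MS/MS.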

Data set [4] relates to both subtypes of sigma receptors. The following applies: radioligand binding; ref Seminerio et al., 2012b; cited from earlier work.
Data set [5] concerns METH-induced dopaminergic neurotoxicity and hyperthermia. As to conditions: Swiss Webster mice, intraperitoneal; ref Seminerio et al., 2012a; cited from earlier work.
Data set [6] is described as follows: Stability of AZ66 in rat plasma at various storage conditions. It counts as in vitro ADME. Put shortly:
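Rat plasma QC samples at 10, 400 and 3000 ng/mL, six replicates each. Conditions: three freeze–thaw cycles at −20 °C; −20 °C for 30 days; room temperature for 12 h; processed extracts held in the autosampler at 25 °C for 24 h. Analysed by chloroform liquid–liquid extraction and UPLC/MS/MS with aripiprazole internal standard. Compared against freshly prepared standards; bias = 100×(measured−actual)/actual.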

The subject of data set [7] is cocaine-induced convulsions. The following applies: mice, toxic dose of cocaine; ref Seminerio et al., 2012b; cited from earlier work.
The test system of data set [8] is METH-induced memory impairment. As to conditions: mouse; ref Seminerio et al., 2012a; cited from earlier work.
The nature of data set [9]: Intravenous pharmacokinetic study in rats. As to conditions: rat. Type of data set: in vivo, male Sprague–Dawley rats. The method in brief:
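Male Sprague–Dawley rats (n = 6, 260–280 g), fasted overnight, given water after dosing and food from 4 h post-dose. Single 5 mg/kg i.v. dose via jugular-vein cannula. Blood (0.15 mL) drawn via cannula pre-dose and at 2–480 min and 12–42 h. Plasma separated at 10,000 g, 10 min, 4 °C, and stored at −20 °C. Chloroform extraction with aripiprazole internal standard, UPLC/MS/MS, then non-compartmental analysis.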

Where [10] appears, read: processed plasma samples, auto-sampler 24 h (25 °C), spiked 10 ng/mL.
[11] abbreviates: processed plasma samples, auto-sampler 24 h (25 °C), spiked 400 ng/mL.
Where [12] appears, read: rat plasma, long-term 30 days (−20 °C), spiked 10 ng/mL.
[13] abbreviates: rat plasma, long-term 30 days (−20 °C), spiked 400 ng/mL.
Setting [14] is: rat plasma, long-term 30 days (−20 °C), spiked 3000 ng/mL.
The mark [15] stands for this setting: rat plasma, short-term 12 h (25 °C), spiked 10 ng/mL.
Setting [16] is: rat plasma, short-term 12 h (25 °C), spiked 400 ng/mL.
[17] abbreviates: rat plasma, short-term 12 h (25 °C), spiked 3000 ng/mL.
Where [18] appears, read: rat plasma, three freeze–thaw cycles (−20 °C), spiked 400 ng/mL.
Where [19] appears, read: rat plasma, three freeze–thaw cycles (−20 °C), spiked 3000 ng/mL.
Where [20] appears, read: male, Sprague-Dawley, plasma, iv, 5 mg/kg.

As to `c1ccc(CCN2CCCCC2)cc1` [AC927], in [1], the “effect on neurotoxic effects of METH” value was “attenuated” and the “effect on stimulant effects of METH” value is listed as “attenuated”.
In the case of `S=c1sc2ccccc2n1CCCCN1CCN(C2CCCCC2)CC1` [CM156, 3-[4-(4-cyclohexylpiperazin-1-yl)butyl]benzo[d]thiazole-2(3H)-thione], in data set [1], the “effect on neurotoxic effects of METH” value was “attenuated” and the “effect on stimulant effects of METH” value is on record as “attenuated”. In addition, the in vitro half-life in data set [2] (rat liver microsomes) is reported as 4.62 min.
Regarding `O=C1CCc2ccc(OCCCCN3CCN(c4cccc(Cl)c4Cl)CC3)cc2N1` [IS, aripiprazole, reference compound], the “Stability of stock solutions” value in data set [3] was “stable”.
As for `CC(CCCn1c(=O)sc2cc(F)ccc21)N1CCN(C2CCCCC2)CC1` (stereo not shown) [AZ66, 3-[4-(4-cyclohexylpiperazin-1-yl)pentyl]-6-fluorobenzo[d] thiazole-2(3H)-one], the “affinity for both subtypes of sigma receptors” value in data set [4] is recorded as “high nanomolar affinity”. Besides, the “selectivity over a wide battery of CNS targets” value in [4] was “highly selective”. In addition, the “in vitro half-life compared with CM156” value in data set [2] (in vitro) was “appreciably longer half-life”. Besides, in data set [3], the “Stability of stock solutions” value is “stable”. The “effect on METH-induced dopaminergic neurotoxicity” value in [5] was “attenuate”. In addition, the “effect on METH-induced hyperthermia” value in [5] was “attenuate”. Further, the “Stability in reconstituted samples in the auto-sampler” value in [6] (25 °C for 24 h) was “stable”. Further, the Bias was 1.7% in [6] (setting [10]); 0.8% in data set [6] (setting [11]); 0.3% in data set [6] (setting [12]); −0.4% in data set [6] (setting [13]); −0.6% in [6] (setting [14]); 1.3% in data set [6] (setting [15]). Besides, the Bias in data set [6] (setting [16]) is reported as −0.5%; in [6] (setting [17]), 1.0%; in data set [6] (setting [18]) it was −0.6%; in data set [6] (setting [19]), 0.2%. For the same molecule, the Measured concentration in data set [6] (setting [10]) was found to be 10.1 ± 0.2 ng/mL; in data set [6] (setting [11]) it was 403.2 ± 18.6 ng/mL; in data set [6] (processed plasma samples, auto-sampler 24 h (25 °C), spiked 3000 ng/mL), 3222 ± 79.4 ng/mL; in data set [6] (setting [12]), 10.2 ± 0.4 ng/mL; in data set [6] (setting [13]), 402.4 ± 7.1 ng/mL; in [6] (setting [14]) it was 3028 ± 55.0 ng/mL. Moreover, the Measured concentration in data set [6] (setting [15]) was determined as 10.2 ± 0.2 ng/mL; in data set [6] (setting [16]) it was 401.4 ± 3.5 ng/mL; in data set [6] (setting [17]), 3015 ± 30.6 ng/mL; in data set [6] (rat plasma, three freeze–thaw cycles (−20 °C), spiked 10 ng/mL), 10.2 ± 0.7 ng/mL; in data set [6] (setting [18]) it was 396.1 ± 12.7 ng/mL; in [6] (setting [19]), 2990 ± 42.9 ng/mL. Besides, the “Short-term stability in rat plasma” value in data set [6] (room temperature for 12 h (25 °C)) is reported as “stable”. The “Freeze–thaw stability in rat plasma” value in [6] (three freeze–thaw cycles, 10, 400 and 3000 ng/mL) is “stable”. For the same molecule, in data set [6] (−20 °C for 30 days), the “Long-term stability in rat plasma” value is given as “stable”. Besides, the “attenuation of cocaine-induced convulsions” value in [7] is recorded as “significantly attenuate convulsions”. Besides, the “effect on memory impairment caused by repeated intake of METH” value in [8] was “attenuated the memory impairment”. In data set [9] (setting [20]), this molecule returned a Cmax of 1200 ± 200 ng/mL. Also, the MRT in [9] (setting [20]) stood at 7.6 ± 0.7 h. Also, the Vd in data set [9] (setting [20]) was 30.1 ± 3.6 L/kg. The clearance in [9] (setting [20]) is 43.3 mL/min/kg. In [9] (setting [20]), this molecule showed a half-life of 7.9 ± 0.3 h. For the same molecule, the “CL (total clearance)” value in [9] (i.v. 5 mg/kg, n=6, mean ± SD) is 43.3 ± 6.7 mL/min/kg.

The Cmax is the peak of the concentration-time curve. For orientation: MRT means a mean duration of stay, worked out from the concentration-time curve. As a reminder, the Vd is the apparent volume that relates the amount in the body to the concentration in plasma or blood. Low values mean little distribution into tissue, high ones wide distribution into tissue. Usually clearance stands for the volume of plasma or blood freed of the substance per unit of time. Read a low clearance as a low capacity for elimination. What is called half-life is the time in which the quantity being followed falls by half. High values mean slow loss, low ones fast loss.
